IC50 data for nine compounds are collected here from ChEMBL document CHEMBL1135814, “Aldisine alkaloids from the Philippine sponge Stylissa massa are potent inhibitors of mitogen-activated protein kinase kinase-1 (MEK-1)” (J Med Chem, 2002).

One test has as its system Caco-2. The test can be described thus: Inhibition of human adenocarcinoma cell line Caco-2 proliferation. Format: functional, cell-based. The method in brief:
(§1)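 Cells grown in RPMI 1640 with 10% fetal bovine serum, L-glutamine and penicillin/streptomycin. Compounds from 100% DMSO stocks were diluted in complete medium and applied at varying concentrations. Growth inhibition was read by sulforhodamine B staining, reported as IC50.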

The test system of the next test is LoVo. The test can be described thus: Inhibition of human adenocarcinoma cell line LoVo proliferation. Type of test: functional, cell-based. The method in brief:
as §1

For test [1], the target named is Dual specificity mitogen-activated protein kinase kinase 1 (Homo sapiens, UniProt Q02750). The test is described as follows: Inhibition of MEK1 phosphorylation by activated human recombinant Raf.
Test [2] concerns the target Serine/threonine-protein kinase RAF and Dual specificity mitogen-activated protein kinase kinase 1 (Raf/MEK) (Homo sapiens, UniProt P04049+Q02750). The test is described as follows: Inhibition of kinase activity of Raf/MEK/ERK kinase cascade in ELISA. Type of test: protein assay. A general note: ELISA stands for enzyme-linked immunosorbent assay.

Dual specificity mitogen-activated protein kinase kinase 1, sequence (Q02750 whole entry): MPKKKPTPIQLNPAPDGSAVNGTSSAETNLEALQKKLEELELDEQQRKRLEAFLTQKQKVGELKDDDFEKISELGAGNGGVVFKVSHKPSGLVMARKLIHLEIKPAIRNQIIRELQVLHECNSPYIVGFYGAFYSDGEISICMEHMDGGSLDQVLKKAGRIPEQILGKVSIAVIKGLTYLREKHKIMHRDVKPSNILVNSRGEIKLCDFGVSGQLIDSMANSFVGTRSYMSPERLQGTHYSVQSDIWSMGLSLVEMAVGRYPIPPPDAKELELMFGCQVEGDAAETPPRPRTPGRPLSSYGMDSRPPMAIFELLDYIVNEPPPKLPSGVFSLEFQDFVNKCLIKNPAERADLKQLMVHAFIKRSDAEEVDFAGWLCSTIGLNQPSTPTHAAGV

What is called IC50 is the concentration that gives 50% inhibition. As to `Nc1nc(C2CCNC(=O)c3[nH]c(Br)c(Br)c32)c[nH]1` (stereo not drawn), the IC50 in the test with Caco-2 was greater than 10 µM; in the test with LoVo, greater than 10 µM; in test [1] it was greater than 2.5 µM; in test [2], 1.288 µM.

Turning to `NC(=O)c1cc(Br)c(Br)[nH]1`, the 50% inhibitory concentration (IC50) with Caco-2 is greater than 10 µM; with LoVo, greater than 10 µM; in test [1], greater than 2.5 µM; in test [2] it was greater than 2.5 µM.

`NC1=N/C(=C2\CCNC(=O)c3[nH]c(Br)cc32)C(=O)N1`: the IC50 in the test on Caco-2 was greater than 3.87 µM; with LoVo, 0.586 µM.

`O=C1CCNC(=O)c2[nH]c(Br)cc21`: the half-maximal inhibitory concentration (IC50) in the test on Caco-2 and with LoVo was greater than 10 µM each time.

`CSCC[C@H](NC(=O)c1ccc(NC[C@@H](N)CS)cc1-c1ccccc1)C(=O)O`: the results for the IC50 in the test on Caco-2 and in the test on LoVo were greater than 10 µM and 0.05 µM, respectively.

Take `O=C1CCNC(=O)c2[nH]ccc21` [ALDISIN]: the 50% inhibitory concentration (IC50) in the test on Caco-2 is greater than 10 µM; with LoVo, greater than 10 µM; in test [1] it was greater than 2.5 µM; in test [2], greater than 2.5 µM.

With `NC1=N/C(=C2/CCNC(=O)c3[nH]ccc32)C(=O)N1` [DEBROMOHYMENIALDISINE], the IC50 was greater than 10 µM in the test on Caco-2, greater than 10 µM in the test on LoVo, greater than 2.5 µM in test [1] and 0.881 µM in test [2].

As to `NC1=NC(=O)/C(=C2\CCNC(=O)c3[nH]c(Br)cc32)N1` [HYMENIALDISINE], the IC50 in the test with Caco-2 is greater than 7.8 µM; in the test with LoVo, 0.71 µM.

As for `Nc1ncc(/C=C/CNC(=O)c2cc(Br)c(Br)[nH]2)[nH]1` [OROIDIN], the IC50 with Caco-2 was greater than 10 µM; with LoVo, greater than 10 µM; in test [1], greater than 2.5 µM; in test [2], greater than 2.5 µM.
